This is a sample that favours compounds with a hit; in the whole collection about 2.2% have one here.
MT1-MMP txn act – activates MT1-MMP transcription. HT1080 MT1-MMP promoter luciferase reporter, luminescence, overnight; hits give high values. activation factor at 10 µM. 86,000 compounds, 0.16% hits;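 active = activation factor of at least 2 for MT1-MMP transcription at 10 µM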
CD11b adhes enh – CD11b/CD18-fibrinogen binding enhancement | 93,000 compounds, 0.07% hits | P05107+P11215 | K562 CD11b/CD18 adhesion to fibrinogen, ATPlite luminescence | activation, % at 10 µM;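 active = 10 µM primary screen giving 50% or more activity, confirmed by 40% or more on retest at that dose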
RORa activator – activators of human nuclear receptor RORA. P35398. CHO-K1 Gal4-RORA LBD luciferase reporter, luminescence; percent increase over mock-subtracted basal signal. activation, % at 10 µM. 65,000 compounds, 1.5% hits. AID 560;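 active = activation above the mean of all tested compounds plus 3 SD, cut at about 49% in these data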;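 also: 0% = DMSO-treated RORA cells and 100% = added signal equal to DMSO minus mock-transfected cells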
Candida biofilm – kills Candida albicans biofilms; C. albicans biofilm + clotrimazole, Alamar Blue; 85,000 compounds, 0.14% hits; inhibition, % at 6 µM;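 active = inhibition above 20%; inactive = inhibition below 20%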;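 also: preformed 24 hr biofilms exposed to compound for 48 hr; 0% = biofilm without compound and 100% = blank killed by clotrimazole plus chlorhexidine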
SF1 activator – SF-1 (human) activation. CHO-K1 Gal4-SF-1 LBD luciferase reporter; % increase over DMSO SF-1-specific signal. activation, % at 10 µM. 65,000 compounds, 1.9% hits. AID 522;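 active = activation above the mean activation of all tested compounds plus 3 SD, cut at about 50% in these data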
Target sequence (Q13285 whole entry, looked up, the tested form may be a part): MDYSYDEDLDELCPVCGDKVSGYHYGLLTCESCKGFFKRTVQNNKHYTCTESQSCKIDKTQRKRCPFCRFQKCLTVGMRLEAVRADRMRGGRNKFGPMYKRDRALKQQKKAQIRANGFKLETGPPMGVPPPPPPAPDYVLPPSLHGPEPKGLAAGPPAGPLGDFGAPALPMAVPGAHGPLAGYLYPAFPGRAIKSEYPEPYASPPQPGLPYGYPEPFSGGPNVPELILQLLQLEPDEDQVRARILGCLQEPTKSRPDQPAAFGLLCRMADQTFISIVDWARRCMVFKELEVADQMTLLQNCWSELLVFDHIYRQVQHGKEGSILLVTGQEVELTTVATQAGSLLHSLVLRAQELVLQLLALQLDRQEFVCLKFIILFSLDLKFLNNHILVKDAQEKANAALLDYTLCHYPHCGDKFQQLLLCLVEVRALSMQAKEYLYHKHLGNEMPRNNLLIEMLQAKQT
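Test system: transient Gal4-SF-1 LBD reporter, CHO-K1; Amount: 4,000 CHO-K1 cells per well; Doses: 10 µM only; Timing: compound exposure 20 h at 37 °C; Signal: luciferase light emission; Read-out basis: percent activation relative to DMSO median and mock-transfected background; Control set: DMSO negative control and −SF1 background wells; Replicates: one test per compound.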
Mac1 fbg inh – inhibitors of human CD11b/CD18 binding to fibrinogen. K562 CD11b/CD18 adhesion to fibrinogen, ATPlite luminescence; Mn2+ added to activate the integrin. 93,000 compounds, 0.54% hits. inhibition, % at 10 µM. P05107+P11215;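 active = primary inhibition of 50% or more at 10 µM, then 40% or more on retest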
* = called active by the depositor; x = no result shown.

SMILES	MT1-MMP txn act	CD11b adhes enh	RORa activator	Candida biofilm	SF1 activator	Mac1 fbg inh
COC(=O)c1cccc(C23CC4(C2)[C@H](CN(CC2CCCCC2)[C@@H]4c2ccccc2)C3c2ccc(Cl)nc2)c1 (stereo not given in full)	1	x	x	x	x	x
Cc1c(S(=O)(=O)N2CCN(C(=O)c3ccco3)CC2)c(=O)n(C)c(=O)n1C	1	-5	-12	14	0	8
CCC/C=C(\CCC)C(NC(=O)c1cccs1)c1ccc(C(=O)OC)cc1 (stereo not given)	1.2	x	x	x	x	x
COc1ccc(-c2csc(NCc3ccco3)n2)cc1C	1.5	3	49*	-3	80*	8
c1ccc2c(c1)NC(c1ccncc1)n1c-2nc2ccccc21 (stereo not given)	1.1	x	21	9	31	x
c1ccc2c(-c3nc(-c4ccncc4)no3)cccc2c1	1.5	-4	25	3	74*	-10
C[C@@H](C(=O)Nc1ccc2ccccc2c1)[C@H]1C[C@]1(C)[C@H](NC(=O)Oc1ccc(F)cc1)c1ccccc1	1.3	x	x	x	x	x
COc1ccc(-c2cc(C(=O)N3CCN(c4ccccn4)CC3)c3ccccc3n2)cc1	1.8	-6	74*	2	90*	44
Cc1c(C(=O)Nc2ccccn2)oc2ccccc12	1	-7	40	x	69*	-8
Cn1c2ccccc2c2ncn(CCCN3CCOCC3)c(=O)c21	1.4	-4	8	6	42	-6
O=C(Nc1ccc2c(c1)OCCO2)c1cnc2n(c1=O)CCS2	1.4	-4	88*	8	91*	-12
Cc1cc(C)n(CC(=O)NCc2cc(-c3nn(C)c(=O)c4ccccc34)ccc2C)n1	1.1	-4	-5	4	-20	-7
N#CC1(c2ccc(NC(=O)c3ccccc3F)cc2)CCCC1	x	-1	x	x	x	38
O=C(NCc1cccs1)c1cc(-c2cccc(Cl)c2)on1	1.6	-1	31	7	23	-7
N#CC(c1ccc(F)cc1)c1ccc(C(=O)c2ccccc2)cc1 (stereo not given)	0.9	-4	x	2	x	64
COC(=O)C1=C(COc2ccccc2)NC(=O)NC1c1ccc2ccccc2c1 (stereo not given)	1.1	x	x	x	x	x
CCOc1ccc(C(=O)Nc2ccc(Cl)cn2)cc1Cl	1.4	x	86*	5	49	x
COC(=O)[C@@]1(Cc2ccccc2)[C@H]2c3cc(C(=O)N(C)C)n(CCN4CCNC4=O)c3C[C@H]2CN1C(=O)c1ccccc1	1.7	x	x	x	x	x
Cc1ccc(NC(=O)c2ccc(OC(=O)c3ccco3)cc2)cc1	1.1	59	51*	8	52*	-16
CC1(C)Cc2c(c(N3CCOCC3)nc3sc4c(NCc5ccco5)nnnc4c23)CS1	1.8	0	-21	24*	-22	0
Cc1cc(C(=O)NC2=NCCS2)cs1	0.9	x	43	8	53*	x
Cc1ccc(-c2nnc(Oc3ccc(NC(=O)c4ccccc4)cc3)c3ccccc23)cc1	x	11	x	x	x	0
Cn1c(-c2cc3ccc(OC(=O)C(C)(C)C)cc3oc2=O)nc2ccccc21	1.6	x	x	6	x	x
Brc1ccc(-c2nnc(-c3cccc(Br)c3)o2)cc1	1.4	-2	x	8	x	11
COC(=O)c1cccc(C23CC4(C2)[C@H](CN(Cc2cccnc2)[C@@H]4c2ccccc2)C3c2ccc(C(F)(F)F)cc2)c1 (stereo not given in full)	1	x	x	x	x	x
SMILES	MT1-MMP txn act	CD11b adhes enh	RORa activator	Candida biofilm	SF1 activator	Mac1 fbg inh
CC(C)(C)NC(=O)C(c1ccc(I)cc1)N(CCN1CCOCC1)C(=O)CCCNC(=O)c1ccccc1 (stereo not given)	1	x	x	x	x	x
CCCCNc1ncnc2c1cnn2-c1ccccc1	0.7	5	63*	-1	40	15
Cc1ccc(-n2c(SCC(=O)N3Cc4ccccc4CC3C(=O)O)nnc2-c2cccnc2)c(C)c1 (stereo not given)	x	-1	x	x	x	-11
COc1cc(C(=O)Nc2ccc(N3CCOCC3)cc2)ccc1OCc1c(C)noc1C	x	6	x	x	x	-18
COc1cc(-c2nc(-c3ccc(C)nc3OC)no2)cc(OC)c1OC	1.2	8	-11	5	-15	-6
O=S(=O)(Nc1nc2ccccc2s1)c1ccc(Br)s1	1.5	-12	-7	6	5	101*
O=C(Nc1ccc2c(c1)OCO2)c1cc(C2CC2)on1	1	-1	60*	4	49	12
CCOc1ccc(C(=O)Nc2ccc(NC(=O)c3ccco3)c(Cl)c2)cc1Cl	1	10	x	-2	x	0
COCC1C2CC[C@H]3C(OCc4ccc(F)cc4C(F)(F)F)OC[C@]4(C)[C@H]3C2=C(CN4C(=O)OC(C)(C)C)[C@H](C)C1COC (stereo not given in full)	1	x	x	x	x	x
O=C(Cn1nnc(-c2ccccc2Cl)n1)N/N=C/c1ccc(-c2cccc(Cl)c2)o1	x	6	x	x	x	3
CCOc1ccc(-c2nnc(-c3ccco3)o2)cc1OCC	2.1*	-4	22	-8	42	-19
O=C(NCc1ccccc1)c1cc(-c2ccco2)on1	1.4	-1	24	10	22	9
O=C(Nc1ccccc1)Nc1nccs1	1.3	x	x	-2	x	x
Cc1cc(C(=O)CSc2nnnn2C)c(C)n1-c1cccc(F)c1	1.4	-4	16	11	53*	-18
COc1ccc(S(=O)(=O)NCc2ccccn2)cc1Cl	1.1	6	-15	2	-13	-15
CC(=O)c1c[nH]c2ccc(C)cc2c1=O	1	0	0	x	-10	-25
Cc1cc(NCCCN2CCOCC2)n2ncc(-c3ccccc3)c2n1	1.8	4	54*	-3	107*	22
Nc1nnc(-c2cc3ccccc3oc2=O)s1	1.8	-1	42	5	55*	1
O=C(Nc1nnc(-c2cccs2)o1)c1cccc(C(F)(F)F)c1	1.1	1	-1	2	4	72*
CCOCCCNc1ncnc2c1[nH]c1ccccc12	1.3	-6	-8	8	-36	38
CS(=O)(=O)NN1C(=O)c2ccccc2NC1c1c[nH]c2ccccc12 (stereo not given)	x	2	x	x	x	-4
NC(=O)c1cc(-c2ccccc2)sc1NC(=O)CN1CCCCC1	x	0	x	x	x	-6
COc1ccc(/C=N/n2c(=S)n(C)c3ccccc32)cc1OC	1.1	-2	x	50*	x	-3
